The nature of data set [1]: Inhibition of Trichomonas vaginalis G3 AE1 expressed in Pichia pastoris after 20 mins. The gist of the method: (§1)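 Recombinant AE zymogens expressed in Pichia pastoris; SmAE and TvAE1 autoactivated in 0.5 M sodium acetate, 4 mM DTT, pH 4.5, 37 °C, 3 h to overnight; IrAE used without activation. Buffer 0.1 M citrate phosphate, 4 mM DTT, pH 6.8 (SmAE, TvAE1) or pH 5.5 (IrAE). Inhibitor 2.0–0.0002 µM final, 20 min preincubation at room temperature; 10 µM final Cbz-Ala-Ala-Asn-AMC, 20 min; IC50 from RFU/min vs concentration.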

A short description of data set [2]: Inhibition of Ixodes ricinus AE expressed in Pichia pastoris after 20 mins. In short, it runs like this: as §1
For data set [3], the system named is Schistosoma mansoni. As to the kind of experiment: (§2) Inhibition of Schistosoma mansoni AE expressed in Pichia pastoris after 20 mins. The gist of the method: as §1
The subject of data set [4] is Schistosoma mansoni. As to the kind of experiment: Inhibition of Schistosoma mansoni AE assessed as ratio of pseudo-first-order inhibition rate constant to inhibitor concentration. The gist of the method: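 Autoactivated recombinant SmAE added to six inhibitor concentrations (0–1 µM final) in 0.1 M citrate phosphate, 2 mM DTT, pH 6.8 with 20 µM Cbz-Ala-Ala-Asn-AMC; progress followed every 2 s for 30 min at 25 °C (ex 355, em 460 nm); kobs/[I] by nonlinear regression, corrected for substrate by factor 1.33.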

Data set [5] in a line: as §2. In short, it runs like this:
as §1

The next data set deals with T1, Caspase-3 (Homo sapiens) (UniProt P42574).
T1 sequence (whole entry): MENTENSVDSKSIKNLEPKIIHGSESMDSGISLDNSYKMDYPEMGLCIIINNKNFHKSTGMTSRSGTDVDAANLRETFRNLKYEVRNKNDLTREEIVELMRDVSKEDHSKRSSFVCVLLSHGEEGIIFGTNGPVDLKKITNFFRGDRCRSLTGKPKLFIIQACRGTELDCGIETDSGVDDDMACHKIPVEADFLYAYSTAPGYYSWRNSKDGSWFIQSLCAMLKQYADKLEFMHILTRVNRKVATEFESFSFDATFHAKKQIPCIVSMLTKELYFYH
As to the kind of experiment: Inhibition of caspase 3 assessed as ratio of pseudo-first-order inhibition rate constant to inhibitor concentration. The gist of the method:
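Caspase-3 (1 nM final) preactivated 10 min at 37 °C in 40 mM Pipes, 200 mM NaCl, 0.2% CHAPS, 20% sucrose mixed 1:1 with 20 mM DTT, pH 7.2; enzyme added to inhibitor plus Ac-Asp-Glu-Val-Asp-AMC; progress curves 20 min at 37 °C (ex 360, em 465 nm); duplicates; rates corrected for substrate (KM 9.7 µM).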

The target in the next data set is T2, Caspase-6 (Homo sapiens) (UniProt P55212).
T2 sequence (whole entry): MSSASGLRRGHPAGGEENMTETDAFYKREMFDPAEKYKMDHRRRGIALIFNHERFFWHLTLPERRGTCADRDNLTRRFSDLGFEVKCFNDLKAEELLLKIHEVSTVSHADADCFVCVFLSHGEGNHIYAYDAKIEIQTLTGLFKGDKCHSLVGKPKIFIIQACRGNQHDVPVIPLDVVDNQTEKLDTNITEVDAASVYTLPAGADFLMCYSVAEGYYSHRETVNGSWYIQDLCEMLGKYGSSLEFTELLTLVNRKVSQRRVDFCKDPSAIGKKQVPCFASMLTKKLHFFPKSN
The data set can be described thus: Inhibition of caspase 6 assessed as ratio of pseudo-first-order inhibition rate constant to inhibitor concentration. The gist of the method:
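Caspase-6 at 5 nM final, assayed in the same Pipes/NaCl/CHAPS/sucrose/DTT buffer, pH 7.2, 37 °C with Ac-Asp-Glu-Val-Asp-AMC by the progress curve method; inhibitor stocks 5 × 10^-3 to 2.42 × 10^-6 M in DMSO; rates corrected for substrate using KM 236.35 µM.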

The next data set concerns the target Caspase-8 (Homo sapiens) (UniProt Q14790). The data set can be described thus: Inhibition of caspase 8 assessed as ratio of pseudo-first-order inhibition rate constant to inhibitor concentration. In short, it runs like this:
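Caspase-8 at 50 nM final, assayed in the same Pipes/NaCl/CHAPS/sucrose/DTT buffer, pH 7.2, 37 °C with Ac-Asp-Glu-Val-Asp-AMC by the progress curve method; inhibitor stocks 5 × 10^-3 to 2.42 × 10^-6 M in DMSO; rates corrected for substrate using KM 6.79 µM.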

Data set [6] deals with T3, Calpain-1 catalytic subunit (Homo sapiens) (UniProt P07384).
T3 sequence (whole entry): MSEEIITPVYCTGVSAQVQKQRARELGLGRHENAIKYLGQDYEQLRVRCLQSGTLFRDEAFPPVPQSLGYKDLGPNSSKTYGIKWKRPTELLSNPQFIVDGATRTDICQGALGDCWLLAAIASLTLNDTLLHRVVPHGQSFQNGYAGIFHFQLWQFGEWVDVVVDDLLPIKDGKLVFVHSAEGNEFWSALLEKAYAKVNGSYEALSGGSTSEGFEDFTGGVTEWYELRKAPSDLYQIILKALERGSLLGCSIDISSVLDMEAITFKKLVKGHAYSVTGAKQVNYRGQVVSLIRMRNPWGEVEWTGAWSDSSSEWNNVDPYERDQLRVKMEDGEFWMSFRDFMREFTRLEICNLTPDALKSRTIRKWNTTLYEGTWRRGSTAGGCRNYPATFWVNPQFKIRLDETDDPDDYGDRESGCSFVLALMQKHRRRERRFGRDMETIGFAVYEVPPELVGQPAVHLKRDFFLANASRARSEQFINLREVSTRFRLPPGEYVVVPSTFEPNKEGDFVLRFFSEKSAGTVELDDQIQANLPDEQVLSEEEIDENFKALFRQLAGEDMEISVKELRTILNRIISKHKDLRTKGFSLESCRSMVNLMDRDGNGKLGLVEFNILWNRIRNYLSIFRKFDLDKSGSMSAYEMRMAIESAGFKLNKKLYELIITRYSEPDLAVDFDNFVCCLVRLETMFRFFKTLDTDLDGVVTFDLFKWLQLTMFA
As to the kind of experiment: Inhibition of calpain 1 assessed as ratio of pseudo-first-order inhibition rate constant to inhibitor concentration.

A further data set addresses T4, Papain (Carica papaya) (UniProt P00784).
T4 sequence (whole entry): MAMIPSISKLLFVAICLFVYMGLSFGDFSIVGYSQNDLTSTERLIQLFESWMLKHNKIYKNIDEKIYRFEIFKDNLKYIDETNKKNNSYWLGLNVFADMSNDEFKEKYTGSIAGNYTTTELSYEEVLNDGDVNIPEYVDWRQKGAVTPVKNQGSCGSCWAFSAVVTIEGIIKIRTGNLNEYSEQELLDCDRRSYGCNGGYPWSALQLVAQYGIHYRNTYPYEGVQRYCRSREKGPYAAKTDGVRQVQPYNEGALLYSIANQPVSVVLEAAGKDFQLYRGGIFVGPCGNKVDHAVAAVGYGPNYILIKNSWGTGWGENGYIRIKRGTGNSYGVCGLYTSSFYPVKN
As to the kind of experiment: Inhibition of papain assessed as ratio of pseudo-first-order inhibition rate constant to inhibitor concentration. In short, it runs like this:
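Papain, about 0.29 mg/mL, incubated with inhibitor in 50 mM Hepes, 2.5 mM DTT, 2.5 mM EDTA, pH 7.5; aliquots taken over time into 53.7 µM Cbz-Phe-Arg-pNA; p-nitroanilide release read at 405 nm at room temperature; pseudo-first-order inactivation kinetics.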

Data set [7] addresses Cathepsin B (Homo sapiens) (UniProt P07858). The data set can be described thus: Inhibition of cathepsin B assessed as ratio of pseudo-first-order inhibition rate constant to inhibitor concentration.
The target in data set [8] is Lys-gingipain HG66 (Porphyromonas gingivalis) (UniProt P72197). As to the kind of experiment: Inhibition of Porphyromonas gingivalis gingipain K assessed as ratio of pseudo-first-order inhibition rate constant to inhibitor concentration. The gist of the method: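 Gingipain K diluted to 4.61 nM in 0.2 M Tris-HCl, 0.1 M NaCl, 5 mM CaCl2, 2 mM DTT, pH 8.0 and incubated with inhibitor (DMSO) at room temperature; aliquots taken at intervals into buffer with Suc-Ala-Phe-Lys-AMC; fluorescence at 465 nm; pseudo-first-order kinetics.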

Data set [9] concerns the target T5, Clostripain (Clostridium histolyticum) (UniProt P09870).
T5 sequence (whole entry): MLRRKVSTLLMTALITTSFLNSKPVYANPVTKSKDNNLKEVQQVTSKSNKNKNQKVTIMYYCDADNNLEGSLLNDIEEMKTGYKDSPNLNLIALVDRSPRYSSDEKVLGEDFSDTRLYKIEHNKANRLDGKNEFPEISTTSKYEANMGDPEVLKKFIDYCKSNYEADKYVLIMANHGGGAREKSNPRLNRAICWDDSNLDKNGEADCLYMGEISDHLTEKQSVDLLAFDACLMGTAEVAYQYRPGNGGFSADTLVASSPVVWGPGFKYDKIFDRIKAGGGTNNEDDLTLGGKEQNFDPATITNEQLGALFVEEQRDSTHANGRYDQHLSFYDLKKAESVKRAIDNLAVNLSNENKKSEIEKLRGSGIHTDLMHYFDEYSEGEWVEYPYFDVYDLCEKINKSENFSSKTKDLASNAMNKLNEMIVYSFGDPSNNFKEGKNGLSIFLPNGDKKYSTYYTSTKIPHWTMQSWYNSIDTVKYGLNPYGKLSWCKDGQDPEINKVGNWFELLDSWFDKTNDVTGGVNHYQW
The data set can be described thus: Inhibition of sClostridium histolyticum clostripain assessed as ratio of pseudo-first-order inhibition rate constant to inhibitor concentration. Particulars: Hathewaya histolytica. In short, it runs like this: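 Clostripain activated in 8 mM DTT, then incubated with inhibitor (DMSO) in 20 mM Tris-HCl, 10 mM CaCl2, 0.005% Brij 35, 2 mM DTT, pH 7.6; aliquots taken at intervals into buffer with Cbz-Phe-Arg-AMC; fluorescence at 465 nm; pseudo-first-order kinetics.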

The species named for the next data set is Sus scrofa. As to the kind of experiment: Inhibition of pig AE assessed as ratio of pseudo-first-order inhibition rate constant to inhibitor concentration. The gist of the method: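 Pig AE in 39.5 mM citric acid, 121 mM Na2HPO4, 1 mM EDTA, 0.1% CHAPS, 0.015% Brij, 1 mM DTT.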
A short description of data set [10]: Stability assessed as half life in citrate phosphate buffer at pH 6.8 in presence of dithiothreitol. The data set is classed as physicochemical. Particulars: citrate phosphate buffer with dithiothreitol.

SMILES strings stand for the structures. Calls of active or inactive are those of the source. The calls are words filed in the database; no cut-off is given here. Some results are limits rather than exact numbers.

A word on the IC50: it is the concentration needed to halve the response being measured. A low value points to inhibition by little substance. In the case of `CCN(CC)C(=O)/C=C/C(=O)N(CC(N)=O)NC(=O)[C@H](C)NC(=O)[C@H](C)NC(=O)OCc1ccccc1`, the IC50 stood at 2000 nM in data set [1] and 2700 nM in data set [2]. The result in the data set on Schistosoma mansoni [3] was inactive. The Ratio in the data set with Schistosoma mansoni [4] was found to be 17400 M⁻¹ s⁻¹.

Consider `C[C@H](NC(=O)OCc1ccccc1)C(=O)N[C@@H](C)C(=O)NN(CC(N)=O)C(=O)/C=C/C(=O)c1ccccc1`, for which the IC50 was not below 10000 nM in data set [1] and more than 20000 nM in data set [2]. In the data set on Schistosoma mansoni [3], the outcome was inactive.

For `C[C@H](NC(=O)OCc1ccccc1)C(=O)N[C@@H](C)C(=O)NN(CC(N)=O)C(=O)/C=C/C(=O)N1CCc2ccccc21`, the IC50 in data set [1] is 50 nM; in [2] it was 18 nM; in [5] it was 70 nM. Further, the outcome (at Caspase-3 (Homo sapiens); on Caspase-6 (Homo sapiens); at Caspase-8 (Homo sapiens); in [6]; on Papain (Carica papaya); in data set [7]) was inactive. Also, the result in [9] was inactive. In [8], the Ratio is 1 M⁻¹ s⁻¹.

Consider `C[C@H](NC(=O)OCc1ccccc1)C(=O)N[C@@H](C)C(=O)NN(CC(N)=O)C(=O)CCl`, for which, in the data set listed under Sus scrofa, the Ratio is 139000 M⁻¹ s⁻¹.

As to `C=CCOC(=O)/C=C/C(CC(N)=O)NC(=O)[C@H](C)NC(=O)[C@H](C)NC(=O)OCc1ccccc1` (stereo not given in full), the Ratio in the data set filed under Sus scrofa was determined as 776 M⁻¹ s⁻¹.

For the molecule `C[C@H](NC(=O)OCc1ccccc1)C(=O)N[C@@H](C)C(=O)NN(CC(N)=O)C(=O)COC(=O)c1ccccc1`, in the data set listed under Sus scrofa, the Ratio was found to be 13 M⁻¹ s⁻¹.

Take `C/C=C/C=C/C(=O)N(CC(N)=O)NC(=O)[C@H](C)NC(=O)[C@H](C)NC(=O)OCc1ccccc1`: 8000 nM corresponded to half-maximal inhibition in [1] (IC50). In addition, the result with Schistosoma mansoni [3] was inactive.

For `C[C@H](NC(=O)OCc1ccccc1)C(=O)N[C@@H](C)C(=O)NN(CC(N)=O)C(=O)/C=C/C(=O)NCCc1ccccc1`, the results for the IC50 in [1], in data set [2] and in data set [5] were 10 nM, 350 nM and 600 nM, respectively. The outcome (at Caspase-3 (Homo sapiens); on Caspase-6 (Homo sapiens); on Caspase-8 (Homo sapiens); in data set [6]; in data set [7]; in [8]) was inactive. Also, the result in [9] was inactive. Besides, the Ratio at Papain (Carica papaya) was determined as 12 M⁻¹ s⁻¹.

By half-life is commonly meant how long it takes for the measured level to halve. As to `C[C@H](NC(=O)OCc1ccccc1)C(=O)N[C@@H](C)C(=O)NN(CC(N)=O)C(=O)/C=C/C(=O)OCc1ccccc1`, the IC50 in [1] is 5 nM; in [2], less than 1 nM. Moreover, the half-life in data set [10] stood at 2.5 min.

Turning to `CCOC(=O)[C@H]1O[C@@H]1C(=O)N(CC(N)=O)NC(=O)[C@H](C)NC(=O)[C@H](C)NC(=O)OCc1ccccc1`, in [5], the midpoint of inhibition, the IC50, lay at 53 nM. Also, the Ratio in the data set on Schistosoma mansoni [4] came out at 17400 M⁻¹ s⁻¹; in the data set listed under Sus scrofa it was 43000 M⁻¹ s⁻¹.

The values above are taken from ChEMBL document CHEMBL1150273, “Aza-peptidyl Michael acceptors. A new class of potent and selective inhibitors of asparaginyl endopeptidases (legumains) from evolutionarily diverse pathogens” (J Med Chem, 2008).
